Results from ChEMBL document CHEMBL1137643, “In vitro and in vivo activities of novel fluoroquinolones alone and in combination with clarithromycin against clinically isolated Mycobacterium avium complex strains in Japan” (2007).
Converted amounts (≈) assume the structure as drawn.

What was measured:
Assay type in all cases: functional
[1] = system: Mycobacterium avium complex sp.; experiment: Antimycobacterial activity against Mycobacterium avium complex N018 infected C57BL/6J mouse assessed as liver bacterial count at 200 mg/kg/day dosed through gavage route administered for 28 days post bacterial challenge measured 2 days after last dose
Method in brief: (§1)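 Mice given 1.0 × 10^7 to 3.0 × 10^7 CFU in 100 μl via tail vein; daily gavage dosing began day 21 for 28 days; distilled-water controls. Sacrifice 48 h after last dose. Organ portions homogenized in 1 ml saline, diluted in 7H9, plated on 7H10; log10 CFU/organ, mean ± SEM, 5 mice/group. Experiment run twice; ANOVA with Fisher's PLSD.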

[2] = system: Mycobacterium avium complex sp.; experiment: Antimycobacterial activity against Mycobacterium avium complex N018 infected C57BL/6J mouse assessed as lung bacterial count at 200 mg/kg/day dosed through gavage route administered for 28 days post bacterial challenge measured 2 days after last dose; method in brief: as §1
[3] = system: Mycobacterium avium complex sp.; experiment: Antimycobacterial activity against Mycobacterium avium complex N018 infected C57BL/6J mouse assessed as spleen bacterial count at 200 mg/kg/day dosed through gavage route administered for 28 days post bacterial challenge measured 2 days after last dose; method in brief: as §1
[4] = system: Mycobacterium avium; experiment: Antimycobacterial activity against Mycobacterium avium JATA51-01 after 14 days by broth microdilution method; details: JATA51-01, 336 h
Method in brief: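 Broth microdilution in 7H9 (10% OADC, 0.05% Tween 80, 0.2% glycerol); twofold drug dilutions, final 0.125–128 μg/ml; inoculum 1.0 × 10^5 CFU/well from 7-day 37°C subculture of 21-day 7H10 colonies; 14 days at 37°C; MIC = lowest concentration with complete growth inhibition; triplicate.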

[5] = system: Mycobacterium intracellulare; experiment: Antimycobacterial activity against Mycobacterium intracellular JATA52-01 after 14 days by broth microdilution method; details: JATA52-01, 336 h
Method in brief: (§2)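 Broth microdilution in Middlebrook 7H9 (OADC, Tween 80, glycerol); twofold dilutions giving final 0.125–128 μg/ml; inoculum 1.0 × 10^5 CFU/well; 14 days at 37°C. MIC = lowest concentration completely inhibiting growth. Triplicate tests. Inocula from 7H10 agar colonies (21 days) subcultured in 7H9 for 7 days at 37°C, stored at −80°C.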

[6] = system: Mycobacterium avium complex sp.; experiment: Antimycobacterial activity against Mycobacterium avium complex N016 after 14 days by broth microdilution method; details: N016, 336 h; method in brief: as §2
[7] = system: Mycobacterium avium complex sp.; experiment: Antimycobacterial activity against Mycobacterium avium complex N018 after 14 days by broth microdilution method; details: N018, 336 h; method in brief: as §2
[8] = system: Mycobacterium avium complex sp.; experiment: Antimycobacterial activity against Mycobacterium avium complex N084 after 14 days by broth microdilution method; details: N084, 336 h; method in brief: as §2
[9] = system: Mycobacterium avium complex sp.; experiment: Antimycobacterial activity against Mycobacterium avium complex after 14 days by broth microdilution method; details: 336 h; method in brief: as §2
[10] = system: Mycobacterium avium; experiment: Antimycobacterial activity against Mycobacterium avium JATA51-01 infected C57BL/6J mouse assessed as lung bacterial count at 200 mg/kg/day dosed through gavage route administered for 28 days post bacterial challenge measured 2 days after last dose
Method in brief: (§3)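 Mice infected via tail vein with 1.0 × 10^7 to 3.0 × 10^7 CFU in 100 μl saline; daily oral gavage started day 21, for 28 days; distilled-water controls; sacrificed 48 h after last dose; lungs, liver, spleen homogenized in saline, serially diluted in 7H9, plated on 7H10 agar; log10 CFU/organ, mean ± SEM, 5 mice/group; ANOVA with Fisher's PLSD; experiment done twice.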

[11] = system: Mycobacterium avium; experiment: Antimycobacterial activity against Mycobacterium avium JATA51-01 infected C57BL/6J mouse assessed as liver bacterial count at 200 mg/kg/day dosed through gavage route administered for 28 days post bacterial challenge measured 2 days after last dose; method in brief: as §3
[12] = system: Mycobacterium avium; experiment: Antimycobacterial activity against Mycobacterium avium JATA51-01 infected C57BL/6J mouse assessed as spleen bacterial count at 200 mg/kg/day dosed through gavage route administered for 28 days post bacterial challenge measured 2 days after last dose; method in brief: as §3
[13] = system: Mycobacterium intracellulare; experiment: Antimycobacterial activity against Mycobacterium intracellular JATA52-01 infected C57BL/6J mouse assessed as lung bacterial count at 200 mg/kg/day dosed through gavage route administered for 28 days post bacterial challenge measured 2 days after last dose; method in brief: as §1
[14] = system: Mycobacterium intracellulare; experiment: Antimycobacterial activity against Mycobacterium intracellular JATA52-01 infected C57BL/6J mouse assessed as liver bacterial count at 200 mg/kg/day dosed through gavage route administered for 28 days post bacterial challenge measured 2 days after last dose; method in brief: as §1
[15] = system: Mycobacterium intracellulare; experiment: Antimycobacterial activity against Mycobacterium intracellular JATA52-01 infected C57BL/6J mouse assessed as spleen bacterial count at 200 mg/kg/day dosed through gavage route administered for 28 days post bacterial challenge measured 2 days after last dose; method in brief: as §1
[16] = system: Mycobacterium avium complex sp.; experiment: Antimycobacterial activity against Mycobacterium avium complex N016 infected C57BL/6J mouse assessed as lung bacterial count at 200 mg/kg/day dosed through gavage route administered for 28 days post bacterial challenge measured 2 days after last dose; method in brief: as §1
[17] = system: Mycobacterium avium complex sp.; experiment: Antimycobacterial activity against Mycobacterium avium complex N016 infected C57BL/6J mouse assessed as liver bacterial count at 200 mg/kg/day dosed through gavage route administered for 28 days post bacterial challenge measured 2 days after last dose; method in brief: as §1
[18] = system: Mycobacterium avium complex sp.; experiment: Antimycobacterial activity against Mycobacterium avium complex N016 infected C57BL/6J mouse assessed as spleen bacterial count at 200 mg/kg/day dosed through gavage route administered for 28 days post bacterial challenge measured 2 days after last dose; method in brief: as §1
[19] = system: Mycobacterium avium complex sp.; experiment: Antimycobacterial activity against Mycobacterium avium complex N084 infected C57BL/6J mouse assessed as lung bacterial count at 200 mg/kg/day dosed through gavage route administered for 28 days post bacterial challenge measured 2 days after last dose; method in brief: as §1
[20] = system: Mycobacterium avium complex sp.; experiment: Antimycobacterial activity against Mycobacterium avium complex N084 infected C57BL/6J mouse assessed as liver bacterial count at 200 mg/kg/day dosed through gavage route administered for 28 days post bacterial challenge measured 2 days after last dose; method in brief: as §1
[21] = system: Mycobacterium avium complex sp.; experiment: Antimycobacterial activity against Mycobacterium avium complex N084 infected C57BL/6J mouse assessed as spleen bacterial count at 200 mg/kg/day dosed through gavage route administered for 28 days post bacterial challenge measured 2 days after last dose; method in brief: as §1
[22] = system: Mycobacterium avium complex sp.; experiment: Antimycobacterial activity against Mycobacterium avium complex N018 infected C57BL/6J mouse assessed as spleen bacterial count at 100 mg/kg/day dosed through gavage route administered for 28 days post bacterial challenge measured 2 days after last dose; method in brief: as §1
[23] = system: Mycobacterium avium complex sp.; experiment: Antimycobacterial activity against Mycobacterium avium complex N084 infected C57BL/6J mouse assessed as lung bacterial count at 100 mg/kg/day dosed through gavage route administered for 28 days post bacterial challenge measured 2 days after last dose; method in brief: as §1
[24] = system: Mycobacterium avium; experiment: Antimycobacterial activity against Mycobacterium avium JATA51-01 infected C57BL/6J mouse assessed as lung bacterial count at 100 mg/kg/day dosed through gavage route administered for 28 days post bacterial challenge measured 2 days after last dose; method in brief: as §3
[25] = system: Mycobacterium avium; experiment: Antimycobacterial activity against Mycobacterium avium JATA51-01 infected C57BL/6J mouse assessed as liver bacterial count at 100 mg/kg/day dosed through gavage route administered for 28 days post bacterial challenge measured 2 days after last dose; method in brief: as §3
[26] = system: Mycobacterium avium; experiment: Antimycobacterial activity against Mycobacterium avium JATA51-01 infected C57BL/6J mouse assessed as spleen bacterial count at 100 mg/kg/day dosed through gavage route administered for 28 days post bacterial challenge measured 2 days after last dose; method in brief: as §3
[27] = system: Mycobacterium intracellulare; experiment: Antimycobacterial activity against Mycobacterium intracellular JATA52-01 infected C57BL/6J mouse assessed as lung bacterial count at 100 mg/kg/day dosed through gavage route administered for 28 days post bacterial challenge measured 2 days after last dose; method in brief: as §1
[28] = system: Mycobacterium intracellulare; experiment: Antimycobacterial activity against Mycobacterium intracellular JATA52-01 infected C57BL/6J mouse assessed as liver bacterial count at 100 mg/kg/day dosed through gavage route administered for 28 days post bacterial challenge measured 2 days after last dose; method in brief: as §1
[29] = system: Mycobacterium intracellulare; experiment: Antimycobacterial activity against Mycobacterium intracellular JATA52-01 infected C57BL/6J mouse assessed as spleen bacterial count at 100 mg/kg/day dosed through gavage route administered for 28 days post bacterial challenge measured 2 days after last dose; method in brief: as §1
[30] = system: Mycobacterium avium complex sp.; experiment: Antimycobacterial activity against Mycobacterium avium complex N016 infected C57BL/6J mouse assessed as lung bacterial count at 100 mg/kg/day dosed through gavage route administered for 28 days post bacterial challenge measured 2 days after last dose; method in brief: as §1
[31] = system: Mycobacterium avium complex sp.; experiment: Antimycobacterial activity against Mycobacterium avium complex N016 infected C57BL/6J mouse assessed as liver bacterial count at 100 mg/kg/day dosed through gavage route administered for 28 days post bacterial challenge measured 2 days after last dose; method in brief: as §1
[32] = system: Mycobacterium avium complex sp.; experiment: Antimycobacterial activity against Mycobacterium avium complex N016 infected C57BL/6J mouse assessed as spleen bacterial count at 100 mg/kg/day dosed through gavage route administered for 28 days post bacterial challenge measured 2 days after last dose; method in brief: as §1
[33] = system: Mycobacterium avium complex sp.; experiment: Antimycobacterial activity against Mycobacterium avium complex N018 infected C57BL/6J mouse assessed as lung bacterial count at 100 mg/kg/day dosed through gavage route administered for 28 days post bacterial challenge measured 2 days after last dose; method in brief: as §1
[34] = system: Mycobacterium avium complex sp.; experiment: Antimycobacterial activity against Mycobacterium avium complex N018 infected C57BL/6J mouse assessed as liver bacterial count at 100 mg/kg/day dosed through gavage route administered for 28 days post bacterial challenge measured 2 days after last dose; method in brief: as §1
[35] = system: Mycobacterium avium complex sp.; experiment: Antimycobacterial activity against Mycobacterium avium complex N084 infected C57BL/6J mouse assessed as liver bacterial count at 100 mg/kg/day dosed through gavage route administered for 28 days post bacterial challenge measured 2 days after last dose; method in brief: as §1
[36] = system: Mycobacterium avium complex sp.; experiment: Antimycobacterial activity against Mycobacterium avium complex N084 infected C57BL/6J mouse assessed as spleen bacterial count at 100 mg/kg/day dosed through gavage route administered for 28 days post bacterial challenge measured 2 days after last dose; method in brief: as §1

Row | Structure (SMILES) | log10cfu [1] | log10cfu [2] | log10cfu [3] | MIC [4] [mg/L] | MIC [5] [mg/L] | MIC [6] [mg/L] | MIC [7] [mg/L] | MIC [8] [mg/L] | MIC90 [9] [mg/L] | log10cfu [10] | log10cfu [11] | log10cfu [12] | log10cfu [13] | log10cfu [14] | log10cfu [15] | log10cfu [16] | log10cfu [17] | log10cfu [18] | log10cfu [19] | log10cfu [20] | also measured
1 | CC[C@H]1OC(=O)[C@H](C)[C@@H](O[C@H]2C[C@@](C)(OC)[C@@H](O)[C@H](C)O2)[C@H](C)[C@@H](O[C@@H]2O[C@H](C)C[C@H](N(C)C)[C@H]2O)[C@](C)(OC)C[C@@H](C)C(=O)[C@H](C)[C@@H](O)[C@]1(C)O [CLARITHROMYCIN] | 5.03 | 2.18 | 4.06 | 2 (≈ 2.67 µM) | 0.5 (≈ 0.668 µM) | 2 (≈ 2.67 µM) | 0.5 (≈ 0.668 µM) | 0.5 (≈ 0.668 µM) | 64 (≈ 85.6 µM) | 7.1 | 8.12 | 7.1 | 3.17 | 3.2 | 3.16 | 3.94 | 5.91 | 5.36 | 5.28 | 4.58 | log10cfu [21]: 4.3
2 | COc1c(N2CCNC(C)C2)c(F)cc2c(=O)c(C(=O)O)cn(C3CC3)c12 (stereo not drawn) [GATIFLOXACIN] |  |  |  | 2 (≈ 5.33 µM) | 1 (≈ 2.66 µM) | 0.5 (≈ 1.33 µM) | 1 (≈ 2.66 µM) | 1 (≈ 2.66 µM) | 4 (≈ 10.7 µM) |  |  |  |  |  |  |  |  |  |  |  | log10cfu [22]: 6.75; log10cfu [23]: 8.14; log10cfu [24]: 8.9; log10cfu [25]: 9.91; log10cfu [26]: 9.18; log10cfu [27]: 5.32; log10cfu [28]: 5.15; log10cfu [29]: 4.41; log10cfu [30]: 5.48; log10cfu [31]: 6.6; log10cfu [32]: 6.81; log10cfu [33]: 5.96; log10cfu [34]: 7.21; log10cfu [35]: 8; log10cfu [36]: 7.6
3 | C[C@H]1COc2c(N3CCN(C)CC3)c(F)cc3c(=O)c(C(=O)O)cn1c23.C[C@H]1COc2c(N3CCN(C)CC3)c(F)cc3c(=O)c(C(=O)O)cn1c23.O [LEVOFLOXACIN] | 7.4 | 6.01 | 6.82 | 4 | 4 | 2 | 4 | 8 | 16 | 9.01 | 9.92 | 9.38 | 5.47 | 5.16 | 4.48 | 5.48 | 6.52 | 6.72 | 7.82 | 7.77 | log10cfu [21]: 7.58
4 | COc1c(N2C[C@@H]3CCCN[C@@H]3C2)c(F)cc2c(=O)c(C(=O)O)cn(C3CC3)c12 [MOXIFLOXACIN] |  |  |  |  | 0.5 (≈ 1.25 µM) | 0.5 (≈ 1.25 µM) | 0.5 (≈ 1.25 µM) | 0.5 (≈ 1.25 µM) | 2 (≈ 4.98 µM) |  |  |  |  |  |  |  |  |  |  |  | log10cfu [22]: 6.6; log10cfu [23]: 7.9; log10cfu [24]: 8.83; log10cfu [25]: 9.68; log10cfu [26]: 9.18; log10cfu [27]: 4.83; log10cfu [28]: 4.76; log10cfu [29]: 4.15; log10cfu [30]: 5.35; log10cfu [31]: 6.53; log10cfu [32]: 6.6; log10cfu [33]: 5.79; log10cfu [34]: 7.09; log10cfu [35]: 7.78; log10cfu [36]: 7.39
